From article PMC11248911 (RSC Advances, 2024)
Like-named read-outs stand apart in the source and are kept apart here.

Columns and labels:
[1] = test system: MCF-7 human cancer cell line; experiment: In vitro antiproliferative activity, LDH release assay, MCF-7; assay type: cell-based; settings: for IC50: Homo sapiens
Outline: (§1)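 Cells were grown in RPMI-1640 with 10% heat-inactivated FBS and penicillin/streptomycin at 37 °C, 5% CO2. Seeded at 2 × 10^5 cells per well, grown 18 h, then treated with a concentration series for 48 h. LDH in supernatant and in 6% Triton X-100 lysate was read kinetically for 1 min at 340 nm, using pH 7.5 phosphate buffer with 4.6 mM pyruvate and β-NADH. Release was taken as % of total; IC50 by probit, thrice in triplicate.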

[2] = test system: normal human skin fibroblast (BJ-1) cell line; experiment: In vitro antiproliferative activity, LDH release assay, BJ-1 normal cells; assay type: cell-based; settings: 48 h, read-out: BJ-1 IC50
Outline: as §1

MCF-7 cells [3] = experiment: Cell cycle analysis by flow cytometry; assay type: cell-based, human; settings: MCF-7, 48 h
aminopeptidase N (APN) = aminopeptidase N (APN) (Homo sapiens, UniProt P15144); experiment: In vitro APN inhibition assay; assay type: biochemical
Sequence of aminopeptidase N (APN) (P15144 whole entry): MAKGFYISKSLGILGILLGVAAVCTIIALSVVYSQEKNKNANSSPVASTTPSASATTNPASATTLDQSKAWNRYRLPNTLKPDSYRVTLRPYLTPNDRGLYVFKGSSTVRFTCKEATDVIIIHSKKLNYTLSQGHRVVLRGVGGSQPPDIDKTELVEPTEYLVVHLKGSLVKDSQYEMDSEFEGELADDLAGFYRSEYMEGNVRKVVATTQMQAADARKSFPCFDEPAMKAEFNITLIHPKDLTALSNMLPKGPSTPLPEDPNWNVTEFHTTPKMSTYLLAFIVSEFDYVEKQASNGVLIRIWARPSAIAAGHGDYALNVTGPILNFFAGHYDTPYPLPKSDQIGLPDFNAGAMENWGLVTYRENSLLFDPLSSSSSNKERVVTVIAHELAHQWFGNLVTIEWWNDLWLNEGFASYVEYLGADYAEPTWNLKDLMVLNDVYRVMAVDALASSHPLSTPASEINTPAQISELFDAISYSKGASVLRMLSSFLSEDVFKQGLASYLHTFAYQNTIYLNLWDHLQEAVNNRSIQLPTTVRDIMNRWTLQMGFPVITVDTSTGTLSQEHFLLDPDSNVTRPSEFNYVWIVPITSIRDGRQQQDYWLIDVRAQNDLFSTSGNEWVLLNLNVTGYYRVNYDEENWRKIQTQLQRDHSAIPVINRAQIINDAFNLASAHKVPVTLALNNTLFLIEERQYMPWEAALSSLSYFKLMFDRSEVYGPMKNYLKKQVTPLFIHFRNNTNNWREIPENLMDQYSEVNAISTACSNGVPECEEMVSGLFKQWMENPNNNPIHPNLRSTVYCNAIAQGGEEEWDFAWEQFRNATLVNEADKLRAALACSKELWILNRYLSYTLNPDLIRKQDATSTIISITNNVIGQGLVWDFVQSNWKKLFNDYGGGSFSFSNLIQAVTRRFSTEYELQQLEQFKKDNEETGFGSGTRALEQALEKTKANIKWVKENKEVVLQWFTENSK
Outline: (§2)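 Enzyme activity kits were run per manufacturer's instructions. Experiments were done in triplicate (n = 3) and reported as mean ± SD. IC50s were derived by probit analysis.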

VEGFR2 = assay type: biochemical, human; settings: biomarker for angiogenesis
MCF-7 cells [4] = experiment: Apoptosis assay, Annexin-V/FITC and PI flow cytometry; assay type: cell-based, human; settings: MCF-7, 48 h
MCF-7 cells [5] = experiment: Wound healing; assay type: cell-based, human; settings: control cells 97.03%
MMP9 = experiment: In vitro MMP9 inhibition assay; assay type: biochemical, human; settings: biomarker for invasion
Outline: as §2

[6] = MCF7, 48 h, read-out: MCF-7 IC50
[7] = MCF7, read-out: MCF-7 Experimental activity (pIC50) (converted)

IC50 [1, 6] | IC50 [1, 7] | Structure (SMILES) | further results
8.8 ± 0.5 µM | 8.8 µM | CC1=NN(c2ccccc2Cl)C(c2ccccc2)C1 (stereo not shown) [Compound 3, 1-(2-Chlorophenyl)-4,5-dihydro-3-methyl-5-phenyl-1H-pyrazole] | 
8.1 ± 0.5 µM | 8.1 µM | CC1=NN(c2c(Cl)cc(Cl)cc2Cl)C(c2ccccc2)C1 (stereo not shown) [Compound 4, 1-(2,4,6-Trichlorophenyl)-4,5-dihydro-3-methyl-5-phenyl-1H-pyrazole] | 
6.4 ± 0.3 µM | 6.4 µM | CNC(=S)N1N=C(C)CC1c1ccccc1 (stereo not shown) [Compound 6, 4,5-Dihydro-N,3-dimethyl-5-phenylpyrazole-1-carbothioamide] | IC50 [2]: 18.2 ± 1.5 µM
5.8 ± 0.2 µM | 5.8 µM | CCNC(=S)N1N=C(C)CC1c1ccccc1 (stereo not shown) [Compound 7, N-Ethyl-4,5-dihydro-3-methyl-5-phenylpyrazole-1-carbothioamide] | IC50 [2]: 18.7 ± 1.5 µM
7 ± 0.3 µM | 7 µM | CC1=NN(C(=S)NCc2ccccc2)C(c2ccccc2)C1 (stereo not shown) [Compound 9, N-Benzyl-4,5-dihydro-3-methyl-5-phenylpyrazole-1-carbothioamide] | 
7.6 ± 0.3 µM | 7.6 µM | CC1=NN(c2nc(-c3ccccc3)cs2)C(c2ccccc2)C1 (stereo not shown) [Compound 10, 4,5-Dihydro-3-methyl-5-phenyl-1-(4-phenylthiazol-2-yl)-1H-pyrazole] | 
6.9 ± 0.2 µM | 6.9 µM | CC1=NN(c2nc(-c3ccc(F)cc3)cs2)C(c2ccccc2)C1 (stereo not shown) [Compound 11, 1-(4-(4-Fluorophenyl)thiazol-2-yl)-4,5-dihydro-3-methyl-5-phenyl-1H-pyrazole] | 
7.1 ± 0.2 µM | 7.1 µM | COc1ccc(-c2csc(N3N=C(C)CC3c3ccccc3)n2)cc1 (stereo not shown) [Compound 12, 4,5-Dihydro-1-(4-(4-methoxyphenyl)thiazol-2-yl)-3-methyl-5-phenyl-1H-pyrazole] | 
6.7 ± 0.2 µM | 6.7 µM | CC1=NN(c2nc(-c3ccc(Cl)cc3Cl)cs2)C(c2ccccc2)C1 (stereo not shown) [Compound 13, 1-(4-(2,4-Dichlorophenyl)thiazol-2-yl)-4,5-dihydro-3-methyl-5-phenyl-1H-pyrazole] | 
8.6 ± 0.3 µM | 8.6 µM | CC1=NN(C2=NC(=O)C(C)S2)C(c2ccccc2)C1 (stereo not shown) [Compound 15, 2-(4,5-Dihydro-3-methyl-5-phenylpyrazol-1-yl)-5-methylthiazol-4(5H)-one] | 
6.6 ± 0.2 µM | 6.6 µM | CC1=NN(C2=NC(=O)C(=Cc3ccc(F)cc3)S2)C(c2ccccc2)C1 (stereo not shown) [Compound 16, 5-(4-Fluorobenzylidene)-2-(4,5-dihydro-3-methyl-5-phenylpyrazol-1-yl)thiazol-4(5H)-one] | 
7 ± 0.3 µM | 7 µM | COc1ccc(C=C2SC(N3N=C(C)CC3c3ccccc3)=NC2=O)cc1 (stereo not shown) [Compound 17, 5-(4-Methoxybenzylidene)-2-(4,5-dihydro-3-methyl-5-phenylpyrazol-1-yl)thiazol-4(5H)-one] | 
6.9 ± 0.2 µM | 6.9 µM | CC1=NN(C2=NC(=O)C(=Cc3ccc(Cl)cc3Cl)S2)C(c2ccccc2)C1 (stereo not shown) [Compound 18, 5-(2,4-Dichlorobenzylidene)-2-(4,5-dihydro-3-methyl-5-phenylpyrazol-1-yl)thiazol-4(5H)-one] | 
7.5 ± 0.2 µM | 7.5 µM | COc1ccc(C=C2SC(N3N=C(C)CC3c3ccccc3)=NC2=O)cc1OC (stereo not shown) [Compound 19, 5-(3,4-Dimethoxybenzylidene)-2-(4,5-dihydro-3-methyl-5-phenylpyrazol-1-yl)thiazol-4(5H)-one] | 
4.9 ± 0.3 µM |  | COc1cccc2c1C(=O)c1c(O)c3c(c(O)c1C2=O)C[C@@](O)(C(=O)CO)C[C@@H]3O[C@H]1C[C@H](N)[C@H](O)[C@H](C)O1 [Doxorubicin, reference compound] | IC50 [2]: 12.9 ± 1.3 µM
 |  | O=c1c(O)c(-c2ccc(O)c(O)c2)oc2cc(O)cc(O)c12 [quercetin, reference compound] | MMP9 inhibition pIC50 (MMP9): 6.7

Structure (SMILES) | IC50 [1, 6] | IC50 [1, 7] | further results
CC1=NN(C(=S)Nc2ccccc2)C(c2ccccc2)C1 (stereo not shown) [Compound 8, 4,5-Dihydro-3-methyl-N,5-diphenylpyrazole-1-carbothioamide] | 6.2 ± 0.2 µM | 6.2 µM | cell population in S phase (MCF-7 cells [3]; control 24.79%): 23.02%; cell population in G0/G1 phase (MCF-7 cells [3]; control 65.02%): 72.11%; IC50 (aminopeptidase N (APN)): 15.8 µM; selectivity index (SI) ([1]; BJ-1 versus MCF-7): 4.7; VEGFR2 inhibition pIC50 (VEGFR2): 6.7; IC50 [2]: 29.1 ± 2.3 µM; late apoptosis (MCF-7 cells [4]; control 0.15%): 17.11%; early apoptosis (MCF-7 cells [4]; control 0.37%): 11.52%; total MCF-7 cell death (MCF-7 cells [4]; control 1.95%): 32.91%; percentage closure of the wound gap (MCF-7 cells [5]): 57.77%; MMP9 inhibition pIC50 (MMP9): 6.4
